Compound activity (PubChem BioAssay)
A selection: hits, their analogues and other compounds. The true share with any hit is near 2.3%.
ADAM10 inh: inhibitors of human ADAM10; inhibition, % at 7 µM; recombinant ADAM10, EDANS/DABCYL FRET peptide cleavage, 3 h; 370,000 compounds, 0.62% hits;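 active = inhibition above a per-campaign cutoff equal to the mean of compounds falling between control-based bounds plus 3 SD, cut at about 20% in these data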;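 also: 0% = DMSO wells while the 100% control is not disclosed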
Target sequence (O14672 214-748 limits assumed): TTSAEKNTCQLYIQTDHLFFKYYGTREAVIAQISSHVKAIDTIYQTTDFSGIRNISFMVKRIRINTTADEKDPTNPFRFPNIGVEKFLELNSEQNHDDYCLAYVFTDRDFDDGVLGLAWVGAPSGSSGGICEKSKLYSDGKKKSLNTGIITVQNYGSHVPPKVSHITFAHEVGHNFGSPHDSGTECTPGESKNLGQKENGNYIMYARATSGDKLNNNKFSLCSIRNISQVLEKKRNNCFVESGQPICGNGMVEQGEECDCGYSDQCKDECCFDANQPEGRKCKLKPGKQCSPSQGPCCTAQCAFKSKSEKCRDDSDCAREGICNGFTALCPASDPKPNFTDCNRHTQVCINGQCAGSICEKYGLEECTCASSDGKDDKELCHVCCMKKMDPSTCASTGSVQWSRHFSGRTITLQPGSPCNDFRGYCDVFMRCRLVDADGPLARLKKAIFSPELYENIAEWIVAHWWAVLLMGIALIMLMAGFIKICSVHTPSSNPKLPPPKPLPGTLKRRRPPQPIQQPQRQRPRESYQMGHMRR
PLCb3 inh: inhibitors of human phospholipase C beta3; inhibition, % at 12.2 µM; Q01970; 370,000 compounds, 0.18% hits; Purified PLC-beta3, fluorogenic substrate, fluorescence;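 also: 0% = median of compound wells on plate and 100% = full blocker control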
DDE Tn6 FP inh: disrupts Tn6 cyclic peptide binding to fibrin D-Dimer-E complex | Fibrin DD(E) TRITC-Tn6 fluorescence polarization displacement | 370,000 compounds, 0.21% hits | inhibition, % at 8.3 µM | P02675;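 active = inhibition above a per-campaign cutoff: mean of compounds within control limits plus 3 SD, cut at about 15% in these data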;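 also: 0% = median of all compound wells on the plate and 100% = blocking peptide control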
PLC-gamma1 inh: PLC-gamma1 (human) inhibition, primary screen. P19174. purified PLC-gamma1, fluorogenic substrate, fluorescence. inhibition, % at 12.2 µM. 370,000 compounds, 0.84% hits. AID 720700; in the data active = inhibition above about 9.5%
ADAM17 inh: inhibits human ADAM17 | P78536 | recombinant ADAM17, EDANS/DABCYL FRET peptide cleavage | inhibition, % at 6.95 µM | 370,000 compounds, 0.83% hits;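 active = inhibition above the mean of compounds lying between control limits plus 3 SD, set per campaign, cut at about 8.5% in these data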;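 also: 0% = DMSO-only wells as the low control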
Tn7 DDE FP: DD(E)-Tn7 binding inhibition, primary FP screen; P02675; FP displacement of FITC-Tn7 peptide from fibrin DD(E); 0% = median of compound wells per plate; inhibition, % at 8.3 µM; 370,000 compounds, 0.13% hits; AID 720508;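 active = inhibition above the mean of compounds falling within the control limits plus 3 SD of them, cut at about 14% in these data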;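 also: 0% = plate median of compound wells and 100% = 10 µM Aha-Tn7 peptide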
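Measure: % inhibition scaled between sample-field median and high-control FP; Test system: human fibrin DD(E); Quantity: 2 µM final DD(E) protein; Doses: one dose, 8.3 µM nominal; Schedule: compound with protein 10 min, then 3 h after probe, room temperature; Detection: fluorescence polarization; Medium: Tris buffer with calcium and detergent, pH 7.8.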
PLCg1 ctr: inhibits human PLC-gamma1 in PLC-beta3 counter-screen | shares compounds with PLC-gamma1 inh | purified PLC-gamma1, fluorogenic substrate, fluorescence | inhibition, % at 12.3 µM | 3,300 compounds, 3.1% hits; in the data active = inhibition above about 9.5%
PLCb3 confirm: confirmation of human PLC-beta3 inhibitors; shares compounds with PLC-gamma1 inh; purified PLC-beta3, fluorogenic substrate fluorescence; inhibition, % at 12.3 µM; 3,300 compounds, 1% hits; AID 743261
Starred values were filed as active, the others as inactive; / = no result given. Rule as the data show it, unless noted: active = inhibition above about 11%; inactive = the rest.

SMILES	ADAM10 inh	PLCb3 inh	DDE Tn6 FP inh	PLC-gamma1 inh	ADAM17 inh	Tn7 DDE FP	PLCg1 ctr	PLCb3 confirm
COC(=O)c1ccc(NCc2cc(O)ccc2O)cc1O	1	-5	6	-6	3	-3	/	/
CCCn1c(N2CCN(C)CC2)nc2c1c(=O)[nH]c(=O)n2C	6	4	-1	3	-3	5	/	/
O=C(NCCN1C(=O)C2C3C=CC(C3)C2C1=O)c1cc(F)cc(F)c1 (centres undefined)	-8	1	2	-1	3	1	/	/
CCc1nc2ccc(C(=O)N3CCCC(C(N)=O)C3)cn2c1N(C)Cc1ccc(OC)cc1 (centres undefined)	-4	0	-7	10*	5	-2	-8	-4
Cc1ccc(N2C(=O)CC(Cn3nc(C)cc3C)C2=O)cc1 (centres undefined)	5	-1	6	11*	-2	2	7	1
OC(CN1CCCCCC1)CN(c1ccccc1)c1ccccc1 (centres undefined)	2	-7	-6	-3	-6	-3	/	/
COc1cc2c(cc1NC(=O)CSc1nnc(COc3ccccc3)n1Cc1ccco1)oc1ccccc12	-7	-1	1	-1	6	3	/	/
CCOC(=O)C(C)c1c(C)[nH]c(=S)[nH]c1=O (centres undefined)	6	9	6	11*	7	-6	-3	-7
CC(Cl)C(=O)N1CCC(C(=O)NCC2COc3ccccc3O2)CC1 (centres undefined)	-8	-1	1	-3	2	-4	/	/
CC(C)C(=O)N1CC[C@H]2[C@H](CCCN2Cc2ccccc2)C1	-5	-3	-3	0	-5	13	/	/
CCc1cc(/C(Cc2ccccn2)=N\O)c(O)cc1O	11	-2	3	0	2	-2	/	/
CN1CCC(NCCC(c2ccc(F)cc2)c2ccc(Cl)cc2)CC1 (centres undefined)	1	4	3	10*	-1	-4	-5	1
Cc1ccc(NC(=S)NCc2ccc(Cl)cc2)c(C)c1	16	-1	-1	11*	1	-5	-3	-5
CCC(NC(=O)c1ccc2c(c1)c(C)c(C)n2Cc1ccc(Cl)cc1)c1ccccc1 (centres undefined)	-2	-12	-12	-20	-6	5	/	/
COC(=O)[C@H]1C[C@@]2(N3CCCC3)c3ccccc3N[C@H]2N1S(C)(=O)=O	-7	-3	8	-3	-2	-2	/	/
O=C(Nc1cccc2ccccc12)c1ccccc1	14	1	-7	10*	2	1	-71	-2
CC(C)(C)NC(=O)[C@H](c1cccnc1)N(C(=O)c1ccco1)c1ccc(C(C)(C)C)cc1	-2	-4	3	0	-4	8	/	/
Cc1noc(C)c1S(=O)(=O)Nc1ccc2c(c1)C(=O)N([C@H](C)CO)C[C@H](C)[C@H](CN(C)C(=O)NC(C)C)OCCCC[C@@H](C)O2	-2	8	2	11*	5	-2	-1	0
COc1ccc(CN2C(=O)[C@@](O)(c3cccn3C)c3cc(Br)ccc32)cc1	11	3	6	3	2	-6	/	/
CCN(CCNC(=O)c1ccc(CSc2nc3ccncc3[nH]2)cc1)c1ccccc1	-6	3	-2	2	0	6	/	/
CC1(C)CC(=O)C(C2=NC3(CCCCCC3)Cc3ccccc32)=C(O)C1	10	2	-5	10*	7	-1	3	4
O=C(CCc1ccccc1)N1CCCC(Nc2ccc(F)cc2)C1 (centres undefined)	9	1	6	11*	-3	0	-1	2
O=S(=O)(Nc1nc2ccccc2s1)c1cc(F)ccc1F	10	-1	0	9.5*	2	-5	-7	-3
